According to ChEMBL document CHEMBL3414513, “Synthesis and biological evaluation of betulonic acid derivatives as antitumor agents” (Eur J Med Chem, 2015):

What was measured:
Assay type in all cases: functional, cell-based
Bcap37 = test: Cytotoxicity against human Bcap37 cells after 72 hrs by MTT assay; conditions: for IC50: Bcap37, 72 h
Method in brief: (§1)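 Cancer lines grown in RPMI 1640 with 10% heat-inactivated FBS, 37 °C, 5% CO2. Cells trypsinized at 80-90% confluence, seeded at 2×10^3/well overnight, then given compounds (DMSO stocks diluted in medium) at various concentrations for 72 h at 37 °C. Controls: 0.1% DMSO negative, adriamycin positive. MTT (5 mg/ml) added for 4 h, formazan dissolved in SDS 12 h, A595 read. IC50 from dose-response curves.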

MGC-803 = test: Cytotoxicity against human MGC803 cells after 72 hrs by MTT assay; conditions: for IC50: MGC-803, 72 h; method in brief: as §1
MCF7 = test: Cytotoxicity against human MCF7 cells after 72 hrs by MTT assay; conditions: for IC50: MCF7, 72 h; method in brief: as §1
A-375 = test: Cytotoxicity against human A375 cells after 72 hrs by MTT assay; conditions: for IC50: A-375, 72 h; method in brief: as §1
[1] = (§2) Cytotoxicity against human PC3 cells after 72 hrs by MTT assay; conditions: PC-3, 72 h
Method in brief: as §1, with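 “Cells” for “Cancer lines grown in RPMI 1640 with 10% heat-inactivated FBS, 37 °C, 5% CO2. Cells”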

PC-3 = test: as §2
Method in brief: as §1, with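 “Cells” for “Cancer lines grown in RPMI 1640 with 10% heat-inactivated FBS, 37 °C, 5% CO2. Cells”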

Structure (SMILES)	Activity (Bcap37)	IC50 (Bcap37) [µM]	IC50 (MGC-803) [µM]	Activity (MCF7)	IC50 (MCF7) [µM]	Activity (A-375)	IC50 (A-375) [µM]	IC50 [1] [µM]	Activity (PC-3)	Activity (MGC-803)
C=C(C)[C@@H]1CC[C@]2(C(=O)O)CC[C@]3(C)[C@H](CC[C@@H]4[C@@]5(C)CCC(=O)C(C)(C)[C@@H]5CC[C@]43C)[C@@H]12 [BETUNOLIC ACID]	Dose-dependent effect	25.7	17.7	Dose-dependent effect	18.2	Dose-dependent effect	28.9	13.9	Dose-dependent effect	–
C=C(C)[C@@H]1CC[C@]2(C(=O)OCCN3CCN(C(=O)c4c(Cl)cccc4Cl)CC3)CC[C@]3(C)[C@H](CC[C@@H]4[C@@]5(C)CCC(=O)C(C)(C)[C@@H]5CC[C@]43C)[C@@H]12	Dose-dependent effect	> 20	16.6	Dose-dependent effect	10.8	Dose-dependent effect	17.4	14.1	Dose-dependent effect	Dose-dependent effect
C=C(C)[C@@H]1CC[C@]2(C(=O)OCCN3CCN(C(=O)c4cccc(F)c4)CC3)CC[C@]3(C)[C@H](CC[C@@H]4[C@@]5(C)CCC(=O)C(C)(C)[C@@H]5CC[C@]43C)[C@@H]12	Dose-dependent effect	6.4	4.9	Dose-dependent effect	5.4	Dose-dependent effect	7.6	6.8	Dose-dependent effect	Dose-dependent effect
C=C(C)[C@@H]1CC[C@]2(C(=O)OCCN3CCOCC3)CC[C@]3(C)[C@H](CC[C@@H]4[C@@]5(C)CCC(=O)C(C)(C)[C@@H]5CC[C@]43C)[C@@H]12	Dose-dependent effect	8.8	9.4	Dose-dependent effect	10.1	Dose-dependent effect	10.5	11.3	Dose-dependent effect	Dose-dependent effect
C=C(C)[C@@H]1CC[C@]2(C(=O)OCCCBr)CC[C@]3(C)[C@H](CC[C@@H]4[C@@]5(C)CCC(=O)C(C)(C)[C@@H]5CC[C@]43C)[C@@H]12	Dose-dependent effect	> 20	> 20	Dose-dependent effect	> 20	Dose-dependent effect	> 20	> 20	Dose-dependent effect	Dose-dependent effect
C=C(C)[C@@H]1CC[C@]2(C(=O)OCCCN3CCCCC3)CC[C@]3(C)[C@H](CC[C@@H]4[C@@]5(C)CCC(=O)C(C)(C)[C@@H]5CC[C@]43C)[C@@H]12	Dose-dependent effect	9.5	6.3	Dose-dependent effect	6.6	Dose-dependent effect	9.5	5.7	Dose-dependent effect	Dose-dependent effect
C=C(C)[C@@H]1CC[C@]2(C(=O)OCCCCBr)CC[C@]3(C)[C@H](CC[C@@H]4[C@@]5(C)CCC(=O)C(C)(C)[C@@H]5CC[C@]43C)[C@@H]12	Dose-dependent effect	> 20	> 20	Dose-dependent effect	> 20	Dose-dependent effect	> 20	> 20	Dose-dependent effect	Dose-dependent effect
C=C(C)[C@@H]1CC[C@]2(C(=O)OCCN3CCN(C(=O)C(CC)CCCC)CC3)CC[C@]3(C)[C@H](CC[C@@H]4[C@@]5(C)CCC(=O)C(C)(C)[C@@H]5CC[C@]43C)[C@@H]12 (stereo partly specified)	Dose-dependent effect	18.7	13.4	Dose-dependent effect	15.4	Dose-dependent effect	> 20	> 20	Dose-dependent effect	Dose-dependent effect
C=C(C)[C@@H]1CC[C@]2(C(=O)OCCN3CCCCC3)CC[C@]3(C)[C@H](CC[C@@H]4[C@@]5(C)CCC(=O)C(C)(C)[C@@H]5CC[C@]43C)[C@@H]12	Dose-dependent effect	16.9	12.5	Dose-dependent effect	16	Dose-dependent effect	17.1	18.8	Dose-dependent effect	Dose-dependent effect
C=C(C)[C@@H]1CC[C@]2(C(=O)OCCN3CCN(C(=O)/C=C/c4ccccc4)CC3)CC[C@]3(C)[C@H](CC[C@@H]4[C@@]5(C)CCC(=O)C(C)(C)[C@@H]5CC[C@]43C)[C@@H]12	Dose-dependent effect	9.4	13.4	Dose-dependent effect	7.3	Dose-dependent effect	9.3	11	Dose-dependent effect	Dose-dependent effect
C=C(C)[C@@H]1CC[C@]2(C(=O)OCCN3CCN(C(=O)c4c(F)cccc4Cl)CC3)CC[C@]3(C)[C@H](CC[C@@H]4[C@@]5(C)CCC(=O)C(C)(C)[C@@H]5CC[C@]43C)[C@@H]12	Dose-dependent effect	7.5	5.3	Dose-dependent effect	8.1	Dose-dependent effect	8.4	9.3	Dose-dependent effect	Dose-dependent effect
C=C(C)[C@@H]1CC[C@]2(C(=O)OCCCN3CCCC3)CC[C@]3(C)[C@H](CC[C@@H]4[C@@]5(C)CCC(=O)C(C)(C)[C@@H]5CC[C@]43C)[C@@H]12	Dose-dependent effect	9.2	7.4	Dose-dependent effect	8.4	Dose-dependent effect	8.3	7.6	Dose-dependent effect	Dose-dependent effect
C=C(C)[C@@H]1CC[C@]2(C(=O)OCCN(CC)CC)CC[C@]3(C)[C@H](CC[C@@H]4[C@@]5(C)CCC(=O)C(C)(C)[C@@H]5CC[C@]43C)[C@@H]12	Dose-dependent effect	15.6	11.7	Dose-dependent effect	12.8	Dose-dependent effect	14.3	10.1	Dose-dependent effect	Dose-dependent effect
COc1cccc2c1C(=O)c1c(O)c3c(c(O)c1C2=O)C[C@@](O)(C(=O)CO)C[C@@H]3O[C@H]1C[C@H](N)[C@H](O)[C@H](C)O1 [DOXORUBICIN]	Dose-dependent effect	1.2	–	–	1.35	Dose-dependent effect	1	–	Dose-dependent effect	Dose-dependent effect
C=C(C)[C@@H]1CC[C@]2(C(=O)OCCBr)CC[C@]3(C)[C@H](CC[C@@H]4[C@@]5(C)CCC(=O)C(C)(C)[C@@H]5CC[C@]43C)[C@@H]12	Dose-dependent effect	> 20	> 20	Dose-dependent effect	> 20	Dose-dependent effect	> 20	> 20	Dose-dependent effect	Dose-dependent effect
C=C(C)[C@@H]1CC[C@]2(C(=O)OCCCN(CC)CC)CC[C@]3(C)[C@H](CC[C@@H]4[C@@]5(C)CCC(=O)C(C)(C)[C@@H]5CC[C@]43C)[C@@H]12	Dose-dependent effect	6.1	6.8	Dose-dependent effect	7.3	Dose-dependent effect	9.3	7	Dose-dependent effect	Dose-dependent effect
C=C(C)[C@@H]1CC[C@]2(C(=O)OCCCN3CCOCC3)CC[C@]3(C)[C@H](CC[C@@H]4[C@@]5(C)CCC(=O)C(C)(C)[C@@H]5CC[C@]43C)[C@@H]12	Dose-dependent effect	7.2	5.6	Dose-dependent effect	9.3	Dose-dependent effect	8.6	6.6	Dose-dependent effect	Dose-dependent effect
